Results pooled from the literature.
Lines come from different studies, so protocols differ.
MAOB: Amine oxidase [flavin-containing] B (MAOB, Homo sapiens, UniProt P27338)
ADRB1: Beta-1 adrenergic receptor (ADRB1, Homo sapiens, UniProt P08588)

| Structure (SMILES) | target | effect on | action | technique | notes | IC50 [µM] |
| --- | --- | --- | --- | --- | --- | --- |
| COc1ccc(/C=C/C(=O)N2CCN(Cc3ccccc3)CC2)cc1OC | MAOB | enzyme activity | inhibitor | fluorescence |  | 1.9 |
| C#CCNc1nc(NCCCCC2CCN(Cc3ccccc3)CC2)c(C#N)c(-c2ccccc2)c1C#N | MAOB | enzyme activity | inhibitor | fluorescence | with preincubation | > 100 |
| COc1ncccc1-c1cnn2ccc(N3CCN(C(=O)OC(C)C)CC3)nc12 | MAOB | enzyme activity | inhibitor |  |  | > 30 |
| COc1cccc(CO)c1 | MAOB | enzyme activity | inhibitor | fluorescence |  | > 10 |
| C[C@H](N)Cn1ncc2ccc3c(c21)CCCO3 | ADRB1 | ligand displacement |  | radioligand |  | 5 |
| O=[N+]([O-])c1cc(Cl)c(O)c(Cl)c1 | Sulfotransferase 1A1 (SULT1A1, Homo sapiens, UniProt P50225) | enzyme activity | inhibitor |  |  | 0.245 |
| C#CCNc1nc(NCCCC2CCN(Cc3ccccc3)CC2)c(C#N)cc1C#N | MAOB | enzyme activity | inhibitor | fluorescence | with preincubation | > 100 |
| CCOc1ccccc1OCCN[C@H](C)Cc1ccc(OC)c(S(N)(=O)=O)c1 | ADRB1 | ligand displacement |  | radioligand |  | 2.5 |
| C#CCNc1nc(NCCC2CCN(Cc3ccccc3)CC2)c(C#N)c(-c2ccccc2)c1C#N | MAOB | enzyme activity | inhibitor | fluorescence | with preincubation | > 100 |
| O=c1c2ccccc2[se]n1-c1ccccc1 | ung (Escherichia coli, UniProt P12295) | enzyme activity | inhibitor |  |  | > 200 |
| [Ba+2].[Cl-].[Cl-] | Inward rectifier potassium channel 2 (KCNJ2, Homo sapiens, UniProt P63252) | ion current | inhibitor |  |  | 8.2 |
| C#CCN(C)c1nc(NCCCC2CCN(Cc3ccccc3)CC2)c(C#N)cc1C#N | MAOB | enzyme activity | inhibitor | fluorescence | with preincubation | 6.11 |
| CSCC[C@@H]1NC(=O)[C@H](CC(N)=O)NC(=O)[C@H](CCCNC(=N)N)NC(=O)[C@H]([C@@H](C)O)NC(=O)[C@H](Cc2ccc(O)cc2)NC(=O)[C@@H](NC(=O)[C@H](C)N)CSSC[C@@H](C(N)=O)NC(=O)[C@H](CCC(N)=O)NC(=O)[C@H](CC(N)=O)NC1=O | Lysine-specific demethylase 4C (KDM4C, Homo sapiens, UniProt Q9H3R0) | enzyme activity | inhibitor | TR-FRET |  | 406 |
